ChEMBL document CHEMBL4513216, “Probing the Open Global Health Chemical Diversity Library for Multistage-Active Starting Points for Next-Generation Antimalarials” (ACS Infect Dis, 2020)

Experiment: Toxicity liver stage against HepG2, at 10uM
Format: cell-based
Parameters: test concentration 10 uM, cell line HepG2-A16-CD81EGFP
Conditions: human, HepG2-A16-CD81EGFP cells; read-out: INHIBITION
Summary of the method: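 Uninfected HepG2-A16-CD81EGFP cells, 3 × 10^3 per well, 1536-well, plated on prespotted compound at 10 μM final, parasite-free screening media added to match infected plates; puromycin 10 μM positive, DMSO 0.5% negative; run in parallel with 48 h PbLuc assay at 37 °C, 5% CO2; viability by CellTiter-Glo luminescence, normalized to controls.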

## Cc1ccc(CNC(=O)C2CCN(C(=O)c3ccco3)CC2)n1C
  cytotoxicity at 10 µM: 2.46%

## c1ccc(O[C@H]2COCCN(Cc3c[nH]c4ccccc34)C2)cc1
  cytotoxicity at 10 µM: -0.347%

## Cc1cc(C(=O)N2CCOC[C@H](Oc3cccnc3)C2)c(C(F)(F)F)o1
  cytotoxicity at 10 µM: 3.11%

## COCCOc1ccnc(-c2noc([C@@H]3CCCN3C3CCC3)n2)c1
  cytotoxicity at 10 µM: -8.46%

## CSc1ccc(C(=O)N2CC(=O)N(Cc3ccccc3)CC(O)C2)cc1 (stereo not given)
  cytotoxicity at 10 µM: -0.426%

## O=C(NCC1(O)CCc2ccccc21)Nc1ccc2c(c1)OCO2 (stereo not given)
  cytotoxicity at 10 µM: -11.2%

## CCN1C(=O)C[C@@H]2[C@@H]1CCN2S(=O)(=O)c1ccc(OC)cc1
  cytotoxicity at 10 µM: 0.434%

## O=C(C1CCC1)N1C[C@H]2CNC[C@H]2C1
  cytotoxicity at 10 µM: -4.1%

## CCCS(=O)(=O)N1CCOC2(CCCN(c3ncc(F)cn3)C2)C1 (stereo not given)
  cytotoxicity at 10 µM: 8.22%

## CCOC[C@@H]1CC[C@H]2[C@H](CCN2C(=O)c2cnccn2)O1
  cytotoxicity at 10 µM: -10.6%

## CC(=O)N1CC[C@@H]2CN(Cc3cccc(Cl)c3)S(=O)(=O)[C@@H]2CC1
  cytotoxicity at 10 µM: -10.8%

## O=C(C1CCC1)N1CCC2(COCc3cnc(-c4cccnc4)nc32)C1 (stereo not given)
  cytotoxicity at 10 µM: 3.5%

## Cc1c(Cl)cccc1NC(=O)Cn1cc(C(=O)O)ccc1=O
  cytotoxicity at 10 µM: -5.21%

## COc1cccc(-n2ccc3nc(N4CCCC4)ncc3c2=O)c1
  cytotoxicity at 10 µM: 5.92%

## O=C(NCCCN1CCOCC1)c1ccn(COc2ccc(F)cc2)n1
  cytotoxicity at 10 µM: 7.16%

## Cc1cc(C(=O)N[C@@H]2CCC[C@@H](N3CCOCC3)[C@@H]2O)no1
  cytotoxicity at 10 µM: -1.61%

## O=C(c1cnccn1)N1CCCC(Cc2cncc3ccccc23)C1 (stereo not given)
  cytotoxicity at 10 µM: -31.4%

## CC1CCc2n[nH]c(C(=O)NCCCc3ccccn3)c2C1 (stereo not given)
  cytotoxicity at 10 µM: -24.3%

## Cc1cc(C(N)=O)nc(C2(C)CCCN2Cc2cnn(C)c2C)n1 (stereo not given)
  cytotoxicity at 10 µM: -20.6%

## CCC(=O)N(CC(N)=O)Cc1cccc(Oc2ccccc2)c1
  cytotoxicity at 10 µM: 9.66%

## COC(=O)[C@H](C)NC(=O)Cc1c(C)nc2cc(=O)[nH]n2c1C
  cytotoxicity at 10 µM: -1.51%

## CCNC(=O)c1ccc(NC(=O)N(C)Cc2cc(C)on2)cc1
  cytotoxicity at 10 µM: -4.22%

## Cc1ccc(=O)n(Cc2csc(N(C)C3CC3)n2)n1
  cytotoxicity at 10 µM: 4.09%

## COCCN1CCC(CNC(=O)CCc2cc(F)ccc2F)C1 (stereo not given)
  cytotoxicity at 10 µM: -4.05%

## Cc1nc(CN2CCCC2C(=O)OCc2ccccc2)oc1C (stereo not given)
  cytotoxicity at 10 µM: -1.86%

## O=C(c1cccc(NCc2cccc(F)c2)c1)N1CCC(O)CC1
  cytotoxicity at 10 µM: 5.84%

## O=C(NCC1(c2cccs2)CCCCC1)N1CCOC(CO)C1 (stereo not given)
  cytotoxicity at 10 µM: 0.75%

## O=C(c1cnc(-c2ccco2)s1)N1CCOc2ncccc21
  cytotoxicity at 10 µM: 7.48%

## CNC(=O)NC(=O)C(C)Nc1ccccc1OCCOC (stereo not given)
  cytotoxicity at 10 µM: 2.24%

## COCCOc1ccc(NC(=O)N(C(C)C)C2CC2)cn1
  cytotoxicity at 10 µM: -9.59%

## Cc1cccc(CNC(Cn2cncn2)c2ccccc2)c1C (stereo not given)
  cytotoxicity at 10 µM: -5.23%

## O=C(CCc1ccco1)NCC1CCCN1c1cccnn1 (stereo not given)
  cytotoxicity at 10 µM: -10.8%

## Cc1c(F)cc(C(=O)NCC(F)(F)F)cc1NCC(=O)N(C)C
  cytotoxicity at 10 µM: 10.2%

## CC1CCCN(C(=O)Cn2cc(I)cn2)C1 (stereo not given)
  cytotoxicity at 10 µM: 0.106%

## CCc1ccc(C(=O)Nc2cccc(CN3CCCC3C(N)=O)c2)cc1 (stereo not given)
  cytotoxicity at 10 µM: -0.268%

## Cc1cc(NC(=O)NC2CCCc3c2cnn3CCO)n(C)n1 (stereo not given)
  cytotoxicity at 10 µM: -15.7%

## COCCn1ccc2cc(NC(=O)COC)ccc21
  cytotoxicity at 10 µM: 0.82%

## CC(C)(C)c1n[nH]c(C2CN(C(=O)c3cnc[nH]3)CCO2)n1 (stereo not given)
  cytotoxicity at 10 µM: 0.152%

## Cc1ncc2c(n1)CN(C(C(N)=O)c1ccccc1)CC2 (stereo not given)
  cytotoxicity at 10 µM: 0.66%

## Cc1nc(C)n(Cc2cccc(NC3CCN(C)C3=O)c2)n1 (stereo not given)
  cytotoxicity at 10 µM: -0.519%

## Cc1cc(NC(=O)CN2CCCC(Cn3cncn3)C2)on1 (stereo not given)
  cytotoxicity at 10 µM: 1.68%

## N#CCCN(CCC#N)C(=O)CN(C1CC1)C1CCc2ccccc21 (stereo not given)
  cytotoxicity at 10 µM: 5.92%

## Cc1noc(C)c1CSC1CCCN(c2cnn(C)c2)C1=O (stereo not given)
  cytotoxicity at 10 µM: 16.8%

## COCc1nc(CNc2cccc(-c3ncon3)c2)cs1
  cytotoxicity at 10 µM: 1.22%

## O=C1CCC(C(=O)NCCOc2ccccc2-c2ccccc2)CN1 (stereo not given)
  cytotoxicity at 10 µM: 5.47%

## CC(C(=O)NC1CCCCC1)N1CCc2[nH]nc(C(F)(F)F)c2C1 (stereo not given)
  cytotoxicity at 10 µM: 5.15%

## CN(C)c1nc(CNC(=O)N[C@H](CO)c2ccccc2)cs1
  cytotoxicity at 10 µM: 11.7%

## O=C(NC1CCN(c2ccccc2OC(F)F)C1)c1c[nH]nn1 (stereo not given)
  cytotoxicity at 10 µM: -2.54%

## CCC1CN(C(=O)c2csc(-c3cnn(C)c3)n2)CCO1 (stereo not given)
  cytotoxicity at 10 µM: -23.2%

## Cn1nnnc1SC1CCCN(c2ccccc2Cl)C1=O (stereo not given)
  cytotoxicity at 10 µM: 3.71%

## CCc1cnc(N2CCN(Cc3ccno3)CC2)s1
  cytotoxicity at 10 µM: -2.54%

## CCN(Cc1cnn(C)c1)C(=O)c1cc2ccccc2c(=O)[nH]1
  cytotoxicity at 10 µM: -7.94%

## COc1ccc(CCC(=O)N(C(C)C)C2CCOCC2)cc1
  cytotoxicity at 10 µM: -11.8%

## O=C(CCOc1ccccc1F)N1CCC(O)CC1
  cytotoxicity at 10 µM: -14%

## N#Cc1ccc(NCCCOCC2CCOC2)c(F)c1 (stereo not given)
  cytotoxicity at 10 µM: 1.1%

## Cc1cnn(CCNCc2ccc(OCC(N)=O)cc2)c1
  cytotoxicity at 10 µM: -0.86%

## CCN(Cc1ccco1)C(=O)NCc1nnc2n1CCC2
  cytotoxicity at 10 µM: -10.3%

## O=C(c1cc(Cl)c2c(c1)OCO2)N1CCN(c2nccs2)CC1
  cytotoxicity at 10 µM: -3.6%

## O=C(Cc1c[nH]c2ccccc12)N1CCN(C(=O)c2ccoc2)CC1
  cytotoxicity at 10 µM: -2.15%

## CN(Cc1nnc(C2CC2)n1C)C1CCN(CCc2cccs2)C1 (stereo not given)
  cytotoxicity at 10 µM: -8.71%

## CC(C)c1nc(CN(C)C2CCN(Cc3nc(C4CC4)no3)C2)no1 (stereo not given)
  cytotoxicity at 10 µM: -9.37%

## CCCOc1cc(C)ccc1NC(=O)NCCC(=O)N(C)C
  cytotoxicity at 10 µM: -13.9%

## CC(=O)N1CCC2(CC1)C(=O)N(C)c1ccc(F)cc12
  cytotoxicity at 10 µM: -116%

## COCC(=O)N1CC[C@H]2C[C@H](c3nc(C)no3)O[C@@H]2C1
  cytotoxicity at 10 µM: -76.1%

## CCCNC(=O)N1CCCC2(CCC(=O)N(CCc3c[nH]cn3)C2)C1 (stereo not given)
  cytotoxicity at 10 µM: 2.67%

## CCNC(=O)[C@@H]1C[C@H](n2cc(CC3CCCCC3)nn2)CN1
  cytotoxicity at 10 µM: 1.06%

## CCCc1cnc(C)nc1NCCc1nc(C)cc(=O)[nH]1
  cytotoxicity at 10 µM: -5.1%

## CC(C)Oc1cccc(F)c1C(C(=O)O)N1CCCC1 (stereo not given)
  cytotoxicity at 10 µM: -3.33%

## O=C(NC1CC1)C1CNCCN1C(=O)CCOc1ccccc1 (stereo not given)
  cytotoxicity at 10 µM: 2.08%

## O=C(c1ccc(-c2nc[nH]n2)cc1)N1CCOC(C(F)(F)F)C1 (stereo not given)
  cytotoxicity at 10 µM: -2.35%

## CC(C)C[C@@H](N)C(=O)N(C)Cc1csc(C(C)C)n1
  cytotoxicity at 10 µM: -127%

## CN(Cc1ccccc1CN1CCCC1)c1ncnc2[nH]ccc12
  cytotoxicity at 10 µM: 8.53%

## COc1ccc(N2CCN(C(=O)CCn3nccc3C)CC2(C)C)cc1
  cytotoxicity at 10 µM: 57.1%

## O=S(=O)(c1ccc(-c2nc3c([nH]2)CCNC3)cc1)N1CCCC1
  cytotoxicity at 10 µM: -2.09%

## CCCNc1ncc(CN2CCC3(CCNC(=O)CC3)CC2)cn1
  cytotoxicity at 10 µM: -166%

## COc1ccc(C(C(=O)O)N2CCC(Cn3cccn3)CC2)c(OC)n1 (stereo not given)
  cytotoxicity at 10 µM: -9.46%

## CN(C)CC(C)(C)Cn1cnc(-c2ccccc2)c1-c1cccc(O)c1
  cytotoxicity at 10 µM: -5.53%

## CCc1ncc(CN2CCC(Oc3ccccc3OC)CC2)cn1
  cytotoxicity at 10 µM: -8.17%

## COc1cc(N2CCCC(c3nccn3CCN(C)C)C2)nc(N)n1 (stereo not given)
  cytotoxicity at 10 µM: -9.6%

## COc1cccc(C)c1C(=O)N1C[C@@H](CN(C)C)[C@@H](CO)C1
  cytotoxicity at 10 µM: -10.4%

## COCCNc1nc(C2CCCC2)nc2c1CCNCC2
  cytotoxicity at 10 µM: -6.4%

## COC(=O)N1CC(C)=C(C)CN1C(=O)Nc1ccc(Cl)cc1
  cytotoxicity at 10 µM: -7.97%

## CC(C)c1nn(C)c(N(C)C)c1CNCC(O)c1ccccc1 (stereo not given)
  cytotoxicity at 10 µM: -1.83%

## Cc1nc(-c2ccc(Cl)s2)sc1C(=O)NC(C)(C)C(N)=O
  cytotoxicity at 10 µM: -3.04%

## CCC(N)c1ccccc1OCC(=O)N1CCCC1 (stereo not given)
  cytotoxicity at 10 µM: -5.16%

## CC(C)(C)n1cc(C(=O)N2CCN(Cc3cccnc3)CC2)cn1
  cytotoxicity at 10 µM: -7.51%

## CCc1nccn1C1CCCN(C(=O)c2ccc(NC3CC3)nc2)C1 (stereo not given)
  cytotoxicity at 10 µM: -11.3%

## CCn1cnnc1CNC(=O)N(C)C(C)c1cccs1 (stereo not given)
  cytotoxicity at 10 µM: -15.9%

## CS(=O)(=O)NCCCNC(=O)NCc1ccccc1
  cytotoxicity at 10 µM: -3.54%

## CCOc1c(Br)cc(/C=C/c2ncc(C(=O)O)s2)cc1OC
  cytotoxicity at 10 µM: -1.26%

## COc1ncccc1CNC(=O)c1cc(C)on1
  cytotoxicity at 10 µM: -20.2%

## Cc1oc(C)c(C(=O)NCc2cccc(C(N)=O)c2)c1C
  cytotoxicity at 10 µM: -15.8%

## CC(CNCc1ccc(Cl)c(Cl)c1)Oc1ccccn1 (stereo not given)
  cytotoxicity at 10 µM: -0.291%

## COC(C)(C)C(=O)N1CCC(c2cc(CN(C)C)n(C)n2)CC1
  cytotoxicity at 10 µM: 0.748%

## CN(C)CCn1c(=O)n(C)c(=O)c2ccccc21
  cytotoxicity at 10 µM: -1.48%

## Cc1cccc(CN2C[C@@H]3[C@@H](C(=O)NCC(C)C)CCS(=O)(=O)[C@@H]3C2)c1
  cytotoxicity at 10 µM: -2.63%

## Cc1ccc2c(c1)CCC2NCc1c(C)nn(CCO)c1C (stereo not given)
  cytotoxicity at 10 µM: 11.2%

## COCCN1C[C@H](OCc2csc(C)n2)[C@H]2COC[C@H]21
  cytotoxicity at 10 µM: -6.08%

## Cc1noc(C)c1CN1C[C@H](OCC2CC2)[C@H]2COC[C@H]21
  cytotoxicity at 10 µM: -5.78%

## CC(C)NCc1nc(-c2ccc3c(c2)OCO3)c[nH]1
  cytotoxicity at 10 µM: 6.24%

## CN(C)C(=O)CN1CC[C@H]2CN(S(C)(=O)=O)C[C@@H]2C1=O
  cytotoxicity at 10 µM: -13.1%

## O=C1N(Cc2cccnc2)CCC12CCCN(c1ncc(F)cn1)C2 (stereo not given)
  cytotoxicity at 10 µM: -1%

## O=C1Nc2ccccc2C12CCN(Cc1ccccn1)CC2
  cytotoxicity at 10 µM: -3.45%

## CN(C)CCOCc1nnc2n1CCN(Cc1ccsc1)C2
  cytotoxicity at 10 µM: 3.02%

## COc1ccc(-c2n[nH]cc2CNC2CCN(C3CC3)CC2)cc1
  cytotoxicity at 10 µM: 1.75%

## Cc1noc(C)c1CN1CCCC2(CCN(C(=O)NC3CC3)C2)C1 (stereo not given)
  cytotoxicity at 10 µM: 7.25%

## Cc1noc(C)c1CN1CCO[C@H]2CN(C3CCOCC3)C[C@H]21
  cytotoxicity at 10 µM: -1.41%

## CO[C@@H]1CCN(C(=O)Cc2ccsc2)[C@H]1Cc1cccnc1
  cytotoxicity at 10 µM: 6.9%

## COCCN1C(=O)[C@@H]2CC[C@H]1CN(c1nccc(C)n1)C2
  cytotoxicity at 10 µM: 9.73%

## CC(C)Cn1cc2nc(N3CCCC(C)C3)[nH]cc-2c1=O (stereo not given)
  cytotoxicity at 10 µM: 2.22%
